# Shown are actives, neighbours in structure and some others; about 1.8% of the full set was active somewhere.
# NPY Y1 blocker: NPY-Y1 (human) receptor antagonism; HEK293-CNG Y1 cells, membrane potential fluorescence; NPY at EC95, then isoproterenol; P25929; inhibition, % at 3.6 µM; AID 1040; hit rate 1% among 200,000;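 active = inhibition above the campaign mean inhibition of all tested compounds plus 3 SD, cut at about 20% in these data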
#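 Test system: HEK293 cells co-expressing NPY Y1 receptor and cyclic-nucleotide gated channel; Also added: NPY (25 nM), isoproterenol (1 µM), Ro 20-1724 (25 µM); Compound dosing: one concentration, 3.6 µM, in 0.4% DMSO; Timing: dye 3 h, compound 60 min room temperature, stimulation 45 min; Technique: Membrane-potential fluorescent dye readout.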
# NPY-Y1 PAM-ag: potentiates or activates human NPY-Y1 receptor; P25929; NPY-Y1 expressing cells, potentiator/agonist activation; activation, % at 3.6 µM; hit rate 0.37% among 220,000; AID 1304; in the data active = activation above about 33%, passing the limit was not always enough;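 note: cells stimulated with NPY at EC10 then isoproterenol at EC100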
# NPY-Y2 antag: blocks the human neuropeptide Y Y2 receptor; P49146; NPY-Y2 expressing cells, antagonist mode; inhibition, % at 2.7 µM; hit rate 0.99% among 140,000; in the data active = inhibition above about 17%
# Target sequence (P49146 whole entry, looked up): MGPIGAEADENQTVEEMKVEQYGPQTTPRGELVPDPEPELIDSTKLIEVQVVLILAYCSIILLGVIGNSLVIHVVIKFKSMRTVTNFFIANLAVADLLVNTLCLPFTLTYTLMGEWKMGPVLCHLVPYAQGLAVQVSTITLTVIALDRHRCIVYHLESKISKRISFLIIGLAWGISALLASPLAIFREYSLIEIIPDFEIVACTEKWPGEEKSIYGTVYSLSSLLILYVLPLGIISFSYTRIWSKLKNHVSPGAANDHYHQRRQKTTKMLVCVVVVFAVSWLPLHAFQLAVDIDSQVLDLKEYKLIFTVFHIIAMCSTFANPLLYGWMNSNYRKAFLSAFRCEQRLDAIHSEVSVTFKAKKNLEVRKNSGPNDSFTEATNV
# NPY2 pot ag: human NPY-Y2 potentiation or agonism, primary screen | P49146 | AID 1359 | activation, % at 3.6 µM | cells expressing NPY-Y2, potentiator/agonist read-out | hit rate 0.45% among 220,000; in the data active = activation above about 27%;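 note: cells stimulated with NPY near EC25 plus isoproterenol at EC100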
# NPY-Y1 antag ct: counter-screen for NPY-Y2 antagonists: human NPY-Y1 antagonism; shares compounds with NPY-Y2 antag; cell-based NPY-Y1 antagonism counterscreen; inhibition, % at 3.6 µM; hit rate 19% among 710; AID 1256; in the data active = inhibition above about 20%;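 note: cells challenged with NPY then isoproterenol with cAMP sensed through a CNG channel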
# NPY-Y2 ant conf: confirmation of human neuropeptide Y receptor Y2 antagonists; HEK293 NPY-Y2 CNG channel, membrane potential fluorescence; shares compounds with NPY-Y2 antag; hit rate 32% among 710; inhibition, % at 2.8 µM;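 active = mean inhibition of triplicate wells above the hit cutoff set in the primary screen, cut at about 17% in these data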
# A number is an active result; n = inactive; x = not tested or not shown.
SMILES,NPY Y1 blocker,NPY-Y1 PAM-ag,NPY-Y2 antag,NPY2 pot ag,NPY-Y1 antag ct,NPY-Y2 ant conf
c1ccc(Cc2nnc(-c3ccccc3)o2)cc1,n,n,135,n,n,19
O=C(N/N=C/c1ccco1)c1ccccc1OCc1ccc(Br)cc1,n,n,33.0,n,n,19.7
CC(=O)c1ccccc1NCC(=O)Nc1ccc(C)cc1,n,n,x,n,x,x
CCn1c(CC(=O)Nc2ccc(C)cc2)n[nH]c1=S,n,n,x,n,x,x
COC(=O)[C@@]1(Cc2ccc(OC)cc2)[C@H]2c3cc(C(=O)N4CCCC4)n(Cc4ccc(OC)c(OC)c4)c3C[C@H]2CN1C(=O)c1ccccc1,n,n,n,n,x,x
COC(=O)c1ccc(CSc2nc3sc4c(c3c(=O)n2C)CCCC4)o1,n,n,18,n,n,19
COc1ccccc1/C=C/CN1CCCC(CCC(=O)NCc2ccccc2F)C1 (stereo not given),n,n,x,n,x,x
CC(C)COc1ccc(C(=O)OC2CC(C)(C)OCC2CN(C)C)cc1 (stereo not given),n,n,24,n,n,30
COc1ccc(SCCC(=O)NCc2ccncc2)cc1,x,n,x,n,x,x
COCCN(CC(=O)NC1CCCCC1)C(=O)CSc1nc2ccccc2o1,n,n,n,n,x,x
Cc1cccc(-c2nnc3sc(-c4ccccc4C)nn23)c1,n,n,19,n,n,n
Cc1ccc(-c2csc(N(CCCN3CCOCC3)C(=O)c3ccco3)n2)cc1,n,n,18,n,n,n
Cc1ccccc1C(=O)Oc1ccc(Br)cc1C(=S)N1CCCC1,n,n,17.4,n,n,n
COC(=O)c1ccc(CSc2nc3ccccc3c(=O)n2-c2ccccc2)o1,n,n,18,n,n,47
Fc1ccc(-c2ccnc(=S)[nH]2)cc1,n,n,n,n,x,x
O=C(NC(=S)Nc1ccc(CN2CCOCC2)cc1)c1ccc2c(c1)OCCO2,x,n,x,n,x,x
COC(=O)c1ccc(C)c(NC(=O)C2COc3ccccc3O2)c1 (stereo not given),n,n,n,n,x,x
N#Cc1c(NC(=O)CCn2cnc3ccccc3c2=O)oc(-c2ccccc2)c1-c1ccccc1,n,n,20,n,23,n
COc1cccc(-c2nc(-c3ccc(NC(=O)Cc4ccccc4OC)cc3)no2)c1,n,n,23.0,n,n,115.2
Cc1cccc(SCc2noc(C(=O)NCC3CCCO3)c2C(=O)O)c1 (stereo not given),n,n,n,n,x,x
CCOC(=O)CSC1=C(C#N)C(c2ccco2)C(C(=O)Nc2cccc(C(F)(F)F)c2)=C(C)N1 (stereo not given),n,n,18,n,n,19
CCN1CCN(c2ccc(S(=O)(=O)N3CCCCC3)cc2NC(=O)c2ccc(F)cc2)CC1,n,n,18,n,n,n
Nc1nonc1-c1nc2ccccc2n1Cc1ccc(F)cc1Cl,n,n,25,n,45,51
CCOC(=O)CSc1nc2c(sc3ccccc32)c(=O)n1CCCN1CCOCC1,n,n,19.2,n,21.0,n
O=S(=O)(NC1CCCCC1)c1ccc(N2CCOCC2)nc1,x,n,x,n,x,x
SMILES,NPY Y1 blocker,NPY-Y1 PAM-ag,NPY-Y2 antag,NPY2 pot ag,NPY-Y1 antag ct,NPY-Y2 ant conf
O=C(CCS(=O)(=O)c1ccccc1)Nc1ccccc1F,n,n,x,n,x,x
Cc1ccc(CNc2nc(C)nc3sc4c(c23)CCC4)cc1,n,n,20,n,27,20
COc1ccc(OCC(=O)N2CCN(c3cccc(Cl)c3)CC2)cc1,n,n,n,n,x,x
CCOC(=O)/C(N=Nc1ccc(Cl)cc1)=C(/O)c1ccc([N+](=O)[O-])cc1,n,n,17,n,n,n
CCOC(=O)c1cc2c(=O)n3ccccc3nc2n(CCCOC)c1=NC(C)=O,n,n,21,n,n,n
COC(=O)c1ccccc1NC(=O)c1cnn2c(C(F)F)cc(C3CC3)nc12,n,n,18.7,n,43.7,32.5
Cn1c2c(c(=O)n(C)c1=O)C(C(F)(F)F)(C(F)(F)F)N=C(c1ccccc1Cl)N2,n,n,n,n,x,x
CCN1/C(=C2\OC(=S)N(C)C2=O)Sc2ccccc21,n,n,20,n,n,n
CCOC(=O)c1nn(-c2ccc(F)cc2)c2nc(-c3ccccc3)c(C#N)c(=O)n12,n,n,19,n,n,n
CC(C)(C)N(NC(=O)c1ccccc1)C(=O)c1ccc(C(=O)N(NC(=O)c2ccccc2)C(C)(C)C)cc1,n,n,n,n,x,x
CCCn1c(SCC(=O)Nc2ccccc2C(=O)OC)nc2c1c(=O)n(C)c(=O)n2C,n,n,n,n,x,x
CCOC(=O)c1c(NC(=O)C2C3CCC(O3)C2C(=O)O)sc(C)c1-c1ccc(F)cc1 (stereo not given),n,n,n,n,x,x
COCc1cc(=O)n2[nH]c(-c3cccs3)cc2n1,x,n,x,n,x,x
CCOCCCn1c(=N)c(C(=O)NCc2ccc3c(c2)OCO3)cc2c(=O)n3ccccc3nc21,n,n,23,n,n,n
O=C(NCCNS(=O)(=O)c1ccc(Cl)cc1)c1cc(OCC(F)(F)F)ccc1OCC(F)(F)F,n,n,38,n,n,n
Cc1ccc(SCc2[nH]nc3c2C(c2cccnc2)C(C#N)=C(N)O3)cc1 (stereo not given),n,n,18,n,93,81
O=C(CSc1nnc(Cc2ccccc2)n1-c1cccc(Cl)c1)NNC(=O)Cc1ccccc1,n,n,n,n,x,x
CCOC(=O)Cn1c(S(=O)(=O)Cc2cccc(F)c2)nc(-c2ccccc2)c1-c1ccccc1,n,n,19,n,n,n
CCn1c(=N)n(CC(=O)C23CC4CC(CC(C4)C2)C3)c2ccccc21,n,n,26.7,n,20.7,32.1
Cc1ccc(NC(=O)c2noc(C(C)C)c2[N+](=O)[O-])cc1,n,n,x,n,x,x
CCCC(c1nnnn1C(C)(C)CC)N1CCN(C2CCCC2)CC1 (stereo not given),n,n,25,n,n,n
CC1CCc2c(C(=O)Nc3ccc(N4CCOCC4)cc3)csc2C1 (stereo not given),n,n,x,n,x,x
N#CC1(NC(=O)CN2CCN(S(=O)(=O)c3ccccc3F)CC2)CCCC1,x,n,x,n,x,x
O=C(N/N=C/c1cccc2nccnc12)c1ccccc1O,x,n,x,n,x,x
CCCCc1nnc(NC(=O)C(C)Sc2nc(C)cc(=O)[nH]2)s1 (stereo not given),n,n,20.4,n,n,n
SMILES,NPY Y1 blocker,NPY-Y1 PAM-ag,NPY-Y2 antag,NPY2 pot ag,NPY-Y1 antag ct,NPY-Y2 ant conf
O=C(NC(=S)Nc1ccc(CN2CCCCC2)cc1)c1ccco1,n,n,x,n,x,x
CC(C)N(C(=O)CSc1nc2ccccc2n1Cc1ccccc1F)C(C)C,n,n,17,n,n,n
COc1ccccc1C(=O)C1CCCN(C(=O)CCn2cnnn2)C1 (stereo not given),x,n,x,n,x,x
CCOc1ccc(-c2csc(Cn3c(CN4CCN(C)CC4)nc4ccccc4c3=O)n2)cc1,n,n,n,n,x,x
COc1ccc(C2C(C(=O)c3cccs3)=C(O)C(=O)N2c2cccc(C)n2)cc1 (stereo not given),x,n,x,n,x,x
c1coc(Cn2nnnc2CN2CCN(C3CCCC3)CC2)c1,n,n,n,n,x,x
O=c1[nH]c(CN2CCN(S(=O)(=O)/C=C/c3ccccc3)CC2)nc2cc(Cl)ccc12,x,n,x,n,x,x

# Screens from PubChem.
